Measurements from ChEMBL document CHEMBL4680120, “Novel anti-Alzheimer phenol-lipoyl hybrids: Synthesis, physico-chemical characterization, and biological evaluation” (Eur J Med Chem, 2020).
In brackets after ≈: the same amount, converted by molar mass. Activity calls are given as the source filed them. The calls are words filed in the database; no cut-off is given here.

Key:
[1] = Solubility of compound in water by HPLC analysis; assay type: physicochemical
[2] = Stability in simulated gastric fluid at pH 1.2 assessed as relative difference measured after 15 mins in presence of pepsin by HPLC analysis; assay type: ADME; conditions: isolated protein, pH 1.2, 0.25 h
How it was run: (§1)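 Incubation in simulated gastric fluid (pH 1.2, pepsin) or simulated intestinal fluid (pH 6.8, pancreatin). Aliquots deproteinized with ice-cold acetonitrile, centrifuged at 4°C and 12000 rpm for 10 min, filtered, analyzed by HPLC. RD% = (Ci − Cf)/Ci × 100. Stable if RD < 5%. Means of three experiments.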

[3] = Stability in simulated gastric fluid at pH 1.2 assessed as relative difference measured after 30 mins in presence of pepsin by HPLC analysis; assay type: ADME; conditions: isolated protein, pH 1.2, 0.5 h; how it was run: as §1
[4] = Stability in simulated gastric fluid at pH 1.2 assessed as relative difference measured after 60 mins in presence of pepsin by HPLC analysis; assay type: ADME; conditions: isolated protein, pH 1.2, 1 h; how it was run: as §1
[5] = Stability in simulated intestinal fluid at pH 6.8 assessed as relative difference measured after 15 mins in presence of pancreatin by HPLC analysis; assay type: ADME; conditions: simulated gi fluid, pH 6.8, 0.25 h; how it was run: as §1
[6] = Stability in simulated intestinal fluid at pH 6.8 assessed as relative difference measured after 30 mins in presence of pancreatin by HPLC analysis; assay type: ADME; conditions: simulated gi fluid, pH 6.8, 0.5 h; how it was run: as §1
[7] = Stability in simulated intestinal fluid at pH 6.8 assessed as relative difference measured after 60 mins in presence of pancreatin by HPLC analysis; assay type: ADME; conditions: simulated gi fluid, pH 6.8, 1 h; how it was run: as §1
[8] = Stability in simulated intestinal fluid at pH 6.8 assessed as relative difference measured after 120 mins in presence of pancreatin by HPLC analysis; assay type: ADME; conditions: simulated gi fluid, pH 6.8, 2 h; how it was run: as §1
[9] = Stability in simulated intestinal fluid at pH 6.8 assessed as relative difference measured after 180 mins in presence of pancreatin by HPLC analysis; assay type: ADME; conditions: simulated gi fluid, pH 6.8, 3 h; how it was run: as §1
[10] = Half life in human plasma by HPLC analysis; assay type: ADME, cell-free
How it was run: (§2)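 Compound stock added to human plasma pre-warmed to 37°C and diluted with 0.02 M phosphate buffer (pH 7.4) to 80% plasma. 100 μL samples taken over time, quenched with 200 μL cold acetonitrile, centrifuged, and supernatant analyzed by HPLC. t½ and kobs are means of three experiments.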

[11] = Stability in human plasma assessed as observed rate constant by HPLC analysis; assay type: ADME, cell-free; how it was run: as §2
[12] = system: SH-SY5Y; assay: Cytotoxicity against human SH-SY5Y cells assessed as reduction in cell viability at 1 to 250 mg/l measured after 48 hrs by MTT assay; assay type: cell-based; conditions: dose 1-250 mg/L
How it was run: (§3)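 SH-SY5Y cells grown in DMEM/F12 with 10% FBS and differentiated with retinoic acid (10 μM), seeded at 1×10^4 per well and cultured 24 h. Cells were given hybrids at 1–250 mg/L with or without Aβ1-42 (20 μM) for 48 h. MTT (5 mg/mL) added for 4 h at 37°C, DMSO solubilization, read at 570/630 nm. LDH read at 450 nm. Five independent experiments.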

[13] = system: SH-SY5Y; assay: Neuroprotective activity against amyloid beta (1 to 42)-induced toxicity in human SH-SY5Y cells assessed as increase in cell viability at 1 to 250 mg/l measured after 48 hrs by MTT assay; assay type: functional, cell-based; conditions: dose 1-250 mg/L; how it was run: as §3
[14] = system: SH-SY5Y; assay: Neuroprotective activity against amyloid beta (1 to 42)-induced toxicity in human SH-SY5Y cells assessed as increase in cell viability at 1 to 250 mg/l measured after 48 hrs by LDH release assay; assay type: functional, cell-based; conditions: dose 1-250 mg/L; how it was run: as §3
[15] = system: SH-SY5Y; assay: Neuroprotective activity against amyloid beta (1 to 42)-induced apoptosis in human SH-SY5Y cells assessed as early apoptotic cells at IC50 measured after 48 hrs by Annexin-V/Propidium iodide staining based flow cytometry (reference value: 0.74%); assay type: functional
[16] = system: SH-SY5Y; assay: Neuroprotective activity against amyloid beta (1 to 42)-induced apoptosis in human SH-SY5Y cells assessed as late apoptotic cells at IC50 measured after 48 hrs by Annexin-V/Propidium iodide staining based flow cytometry (reference value: 33.72%); assay type: functional
[17] = system: SH-SY5Y; assay: Neuroprotective activity against amyloid beta (1 to 42)-induced apoptosis in human SH-SY5Y cells assessed as necrotic cells at IC50 measured after 48 hrs by Annexin-V/Propidium iodide staining based flow cytometry (reference value: 6.99%); assay type: functional
[18] = system: Erythrocyte; assay: Antioxidant activity in human RBC assessed as increase in total antioxidant capacity level up to 400 ug/ml measured after 72 hrs relative to control; assay type: functional; conditions: dose microg/ml <=400
[19] = system: Erythrocyte; assay: Cytoprotective activity against H2O2-induced oxidative damage in human RBC assessed as increase in cell viability measured after 72 hrs by MTT assay; assay type: functional, cell-based
[20] = system: Erythrocyte; assay: Cytoprotective activity against H2O2-induced oxidative damage in human RBC assessed as increase in cell viability measured after 72 hrs by LDH release assay; assay type: functional, cell-based
How it was run: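 Heparinized whole blood cultured with phytohemagglutinin. Cells were co-incubated with 50 or 100 μM hybrid and H2O2 (25 μM). Viability was read by MTT: lymphocytes at 2×10^5 per well, MTT 4 h at 37°C, formazan dissolved in DMSO, absorbance 570 nm. LDH release was measured on 100 μL medium with a commercial kit. Results are relative to untreated control.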

[21] = system: Erythrocyte; assay: Cytoprotective activity against H2O2-induced oxidative damage in human RBC assessed as recovery of H2O2-induced cell death at 50 to 100 uM measured after 72 hrs by MTT assay relative to control; assay type: functional; conditions: dose 50-100 µM
[22] = system: Erythrocyte; assay: Cytoprotective activity against H2O2-induced oxidative damage in human RBC assessed as recovery of H2O2-induced cell death at 50 to 100 uM measured after 72 hrs by LDH release assay relative to control; assay type: functional; conditions: dose 50-100 µM
How it was run: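 Heparinised human whole blood cultured in phytohemagglutinin-containing chromosome medium and co-incubated with hybrids and H2O2 at 37C for 72 h. LDH released into the culture medium was measured with a commercial kit. Triton X-100 served as positive control, with untreated cultures as reference. Cytoprotection was expressed as viability relative to control.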

[23] = system: Erythrocyte; assay: Cytoprotective activity against H2O2-induced oxidative damage in human RBC assessed as restoration of antioxidant activity measured after 72 hrs by TAC assay; assay type: functional, cell-based
[24] = system: Erythrocyte; assay: Cytoprotective activity against H2O2-induced oxidative damage in human RBC assessed as restoration of antioxidant activity at 50 uM measured after 72 hrs by TAC assay relative to control; assay type: functional
[25] = system: Erythrocyte; assay: Cytoprotective activity against H2O2-induced oxidative damage in human RBC assessed as restoration of antioxidant activity at 100 uM measured after 72 hrs by TAC assay relative to control; assay type: functional

In the case of `COc1ccc(/C=C/C(=O)OCCOCCNC(=O)CCCCC2CCSS2)cc1OC` (stereo not given), the solubility [1] is reported as 10 µg/mL (≈ 20.7 µM), the “fold change (FC)” value [2] is reported as 5.6% and the “fold change (FC)” value [3] is reported as 7.35%. The “fold change (FC)” value [4] was 30.76%, the “fold change (FC)” value [5] was 12.01% and the “fold change (FC)” value [6] was 21.06%. For the same compound, the “fold change (FC)” value [7] was 27.2%, the “fold change (FC)” value [8] was 31.38% and the “fold change (FC)” value [9] was 40.3%. For the same compound, the half-life [10] was 1030 min, the K [11] was 0.042 h⁻¹ and the Activity [12] was “Non-Toxic”. The Activity [13] was “Active”, the Activity [14] was “Active” and the Activity [15] was 2.85%. For the same compound, the Activity [16] was 15.39%, the Activity [17] was 1.6% and the Activity [18] was 2%. The Activity [19] was “Dose-dependent effect”, the Activity [20] was “Dose-dependent effect” and the Activity [21] was 0.5%. The Activity [22] was 0.4%, the Activity [23] was “Dose-dependent effect” and the Activity [24] was 12.5%. For the same compound, the Activity [25] was 29.2%.
